# In paper PMC10028500 (RSC Advances, 2023):
# How the values were obtained:
# [1] = tested on: Liver (HepG2) cancer cell line; assay: IC50 by MTT assay, HepG2; type: cell-based; details: HepG2, 48 h
# Summary of the method: (§1)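 Cells were grown in DMEM at 37 °C, 5% CO2, 95% humidity, trypsinised and counted by trypan blue/hemocytometer. 10^4 cells per well were incubated 24 h, then test compound (3.5, 7, 14, 28, 56 μM; four replicates each) was added at ~70% confluence for 48 h. MTT (0.5 mg/mL) ran 4 h, then DMSO 15 min at room temperature, read at 595 nm. IC50 came from viability vs concentration curves.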
# [2] = tested on: breast (MCF-7) cancer cell line; assay: IC50 by MTT assay, MCF-7; type: cell-based; details: MCF-7, 48 h
# Summary of the method: as §1
# [3] = tested on: HepG2 cells; assay: Flow cytometry analysis of the cell cycle of HepG2; type: cell-based; details: HepG2, 24 h, around IC50 concentration
# Summary of the method: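 HepG2 cells (ca. 1 × 10^6) were seeded 24 h, then exposed to test compound for 24 h. Cells were harvested with 0.25% trypsin, spun 5 min at 1500 rpm, washed twice in PBS and fixed in 70% ethanol for 4 h at −20 °C. They were taken up in cold PBS with RNase A, stained with propidium iodide for 1 h in the dark and analysed by flow cytometry.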
# [4] = tested on: ct-DNA; details: cited from earlier work
# [5] = tested on: ct-DNA; details: cited from earlier work; remark: listed apart in the source
compound,measurement,setting,value
N.N.[Cl][Pt][Cl] [Cisplatin],IC50,[1],19.7 ± 1.53 µM
same,IC50,[2],18.4 ± 2.72 µM
same,"cell population in the G1/G0, S and G2/M phases vs control",[3],decreases
same,cell population in the sub-G phase,[3]; control ca. 1%,47.3%
[Cl-].[Pt+2].c1ccc(-c2cccc(-c3ccccn3)n2)nc1 [Pt(terpy)Cl],DNA binding mode,[4],shifts gradually from the intercalation mode to the covalent binding mode
CC[n+]1c(-c2ccccc2)c2cc(N)ccc2c2ccc(N)cc21 [ethidium bromide],binding constant (KEB) of ethidium bromide to DNA,[5],1 × 10^5
